Results taken from ChEMBL document CHEMBL4028913, “Discovery of Novel Potent VEGFR-2 Inhibitors Exerting Significant Antiproliferative Activity against Cancer Cell Lines” (J Med Chem, 2018).
Calls of active or inactive are those of the source. The calls are words filed in the database; no cut-off is given here.

Tests used:
UACC-62 = assay: Cytotoxicity against human UACC62 cells after 48 hrs by SRB assay; format: functional; details: UACC-62, 48 h
Method in brief: (§1)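 NCI-60 panel, five doses at 1-log steps from 10−4 to 10−8 M. Cells grown in RPMI 1640 with 5% FBS and 2 mM L-glutamine, seeded at 5000–40 000 cells/well and preincubated 24 h. Tz plates were TCA-fixed at drug addition. Drug exposure 48 h at 37 °C, then TCA fixation, 0.4% SRB stain and absorbance at 515 nm. GI50 taken from percent growth relative to Tz and control.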

IGROV-1 = assay: Cytotoxicity against human IGROV1 cells after 48 hrs by SRB assay; format: functional; details: IGROV-1, 48 h
Method in brief: (§2)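 NCI-60 panel; cells grown in RPMI 1640 with 5% FBS and 2 mM L-glutamine, plated at 5000–40 000 cells/well by doubling time, preincubated 24 h (37 °C, 5% CO2). Drug added at five concentrations, 1-log steps from 10−4 to 10−8 M, for 48 h. Fixed with TCA, stained with 0.4% SRB, absorbance read at 515 nm. Percent growth computed against time-zero and untreated controls; GI50, TGI and LC50 derived.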

[1] = Potency index, ratio of sorafenib GI50 to test compound GI50 for human non-small cell lung cancer cells; format: functional
Method in brief: (§3)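 GI50 is the concentration giving 50% reduction in net protein increase relative to control. Potency index is the reference-drug GI50 divided by the test-compound GI50.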

[2] = Potency index, ratio of test compound LC50 to sunitinib LC50 for human prostate cancer cells; format: functional, Prostate cancer cell
U-251 = assay: Cytotoxicity against human U251 cells after 48 hrs by SRB assay; format: functional; details: U-251, 48 h; method in brief: as §1
KM12 = assay: Cytotoxicity against human KM12 cells after 48 hrs by SRB assay; format: functional; details: KM12, 48 h; method in brief: as §2
[3] = target: Ephrin type-A receptor 4 (Homo sapiens) (UniProt P54764); assay: Inhibition of human EPHA4 at 0.5 uM relative to control
HCT-15 = assay: Cytotoxicity against human HCT15 cells after 48 hrs by SRB assay; format: functional; details: HCT-15, 48 h; method in brief: as §2
[4] = target: Mitogen-activated protein kinase kinase kinase kinase 5 (Homo sapiens) (UniProt Q9Y4K4); assay: Inhibition of human KHS at 0.5 uM relative to control
SW-620 = assay: Cytotoxicity against human SW620 cells after 48 hrs by SRB assay; format: functional; details: SW-620, 48 h; method in brief: as §1
NCI/ADR-RES = assay: Potency index, ratio of sorafenib GI50 to test compound GI50 for human NCI-ADR-RES cells; format: functional; method in brief: as §3
OVCAR-4 = assay: Cytotoxicity against human OVCAR4 cells after 48 hrs by SRB assay; format: functional; details: OVCAR-4, 48 h; method in brief: as §2
NCI-H322M = assay: Cytotoxicity against human NCI-H322M cells after 48 hrs by SRB assay; format: functional; method in brief: as §2
[5] = target: Tyrosine-protein kinase ABL1 (Homo sapiens) (UniProt P00519); details: at 0.5 µM
OVCAR-3 = assay: Cytotoxicity against human OVCAR3 cells after 48 hrs by SRB assay; format: functional; details: OVCAR-3, 48 h; method in brief: as §2
Melanoma cell [6] = assay: Potency index, ratio of sorafenib GI50 to test compound GI50 for human melanoma cells; format: functional; method in brief: as §3
Melanoma cell [7] = assay: Potency index, ratio of sunitinib GI50 to test compound GI50 for human melanoma cells; format: functional; method in brief: as §3
BT-549 = assay: Cytotoxicity against human BT549 cells after 48 hrs by SRB assay; format: functional; details: BT-549, 48 h; method in brief: as §2
ACHN = assay: Cytotoxicity against human ACHN cells after 48 hrs by SRB assay; format: functional; method in brief: as §2
[8] = target: Vascular endothelial growth factor receptor 2 (Homo sapiens, UniProt P35968); details: at 0.5 µM
[9] = read-out: LC50 (the source's name)

Sequence of Ephrin type-A receptor 4 (Homo sapiens) (P54764 whole entry): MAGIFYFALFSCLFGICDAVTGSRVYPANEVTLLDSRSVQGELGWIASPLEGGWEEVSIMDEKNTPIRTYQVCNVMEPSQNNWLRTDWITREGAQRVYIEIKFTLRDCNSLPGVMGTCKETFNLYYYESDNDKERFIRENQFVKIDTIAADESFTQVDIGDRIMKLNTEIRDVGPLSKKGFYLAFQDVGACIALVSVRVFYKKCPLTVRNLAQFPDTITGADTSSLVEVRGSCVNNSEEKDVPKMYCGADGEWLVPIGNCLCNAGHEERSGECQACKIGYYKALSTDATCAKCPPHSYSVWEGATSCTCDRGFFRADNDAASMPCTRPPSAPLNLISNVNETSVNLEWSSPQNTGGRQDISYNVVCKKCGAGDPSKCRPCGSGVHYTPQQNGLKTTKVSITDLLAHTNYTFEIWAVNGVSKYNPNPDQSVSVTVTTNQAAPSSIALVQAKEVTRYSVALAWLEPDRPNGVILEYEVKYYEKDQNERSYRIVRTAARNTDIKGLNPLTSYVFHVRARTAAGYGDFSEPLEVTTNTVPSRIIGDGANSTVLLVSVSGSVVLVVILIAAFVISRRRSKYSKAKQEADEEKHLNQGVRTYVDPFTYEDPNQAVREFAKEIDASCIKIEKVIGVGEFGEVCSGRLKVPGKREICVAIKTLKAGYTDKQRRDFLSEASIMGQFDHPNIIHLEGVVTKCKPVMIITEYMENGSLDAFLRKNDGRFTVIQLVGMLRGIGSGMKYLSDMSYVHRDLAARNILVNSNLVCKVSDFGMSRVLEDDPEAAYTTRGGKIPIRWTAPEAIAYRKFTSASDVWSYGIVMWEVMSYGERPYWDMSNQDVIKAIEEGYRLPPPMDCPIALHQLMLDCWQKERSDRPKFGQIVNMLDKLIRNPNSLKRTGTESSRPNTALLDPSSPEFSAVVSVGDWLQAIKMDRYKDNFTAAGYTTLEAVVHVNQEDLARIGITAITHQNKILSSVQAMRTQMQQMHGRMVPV
Sequence of Vascular endothelial growth factor receptor 2 (P35968 whole entry): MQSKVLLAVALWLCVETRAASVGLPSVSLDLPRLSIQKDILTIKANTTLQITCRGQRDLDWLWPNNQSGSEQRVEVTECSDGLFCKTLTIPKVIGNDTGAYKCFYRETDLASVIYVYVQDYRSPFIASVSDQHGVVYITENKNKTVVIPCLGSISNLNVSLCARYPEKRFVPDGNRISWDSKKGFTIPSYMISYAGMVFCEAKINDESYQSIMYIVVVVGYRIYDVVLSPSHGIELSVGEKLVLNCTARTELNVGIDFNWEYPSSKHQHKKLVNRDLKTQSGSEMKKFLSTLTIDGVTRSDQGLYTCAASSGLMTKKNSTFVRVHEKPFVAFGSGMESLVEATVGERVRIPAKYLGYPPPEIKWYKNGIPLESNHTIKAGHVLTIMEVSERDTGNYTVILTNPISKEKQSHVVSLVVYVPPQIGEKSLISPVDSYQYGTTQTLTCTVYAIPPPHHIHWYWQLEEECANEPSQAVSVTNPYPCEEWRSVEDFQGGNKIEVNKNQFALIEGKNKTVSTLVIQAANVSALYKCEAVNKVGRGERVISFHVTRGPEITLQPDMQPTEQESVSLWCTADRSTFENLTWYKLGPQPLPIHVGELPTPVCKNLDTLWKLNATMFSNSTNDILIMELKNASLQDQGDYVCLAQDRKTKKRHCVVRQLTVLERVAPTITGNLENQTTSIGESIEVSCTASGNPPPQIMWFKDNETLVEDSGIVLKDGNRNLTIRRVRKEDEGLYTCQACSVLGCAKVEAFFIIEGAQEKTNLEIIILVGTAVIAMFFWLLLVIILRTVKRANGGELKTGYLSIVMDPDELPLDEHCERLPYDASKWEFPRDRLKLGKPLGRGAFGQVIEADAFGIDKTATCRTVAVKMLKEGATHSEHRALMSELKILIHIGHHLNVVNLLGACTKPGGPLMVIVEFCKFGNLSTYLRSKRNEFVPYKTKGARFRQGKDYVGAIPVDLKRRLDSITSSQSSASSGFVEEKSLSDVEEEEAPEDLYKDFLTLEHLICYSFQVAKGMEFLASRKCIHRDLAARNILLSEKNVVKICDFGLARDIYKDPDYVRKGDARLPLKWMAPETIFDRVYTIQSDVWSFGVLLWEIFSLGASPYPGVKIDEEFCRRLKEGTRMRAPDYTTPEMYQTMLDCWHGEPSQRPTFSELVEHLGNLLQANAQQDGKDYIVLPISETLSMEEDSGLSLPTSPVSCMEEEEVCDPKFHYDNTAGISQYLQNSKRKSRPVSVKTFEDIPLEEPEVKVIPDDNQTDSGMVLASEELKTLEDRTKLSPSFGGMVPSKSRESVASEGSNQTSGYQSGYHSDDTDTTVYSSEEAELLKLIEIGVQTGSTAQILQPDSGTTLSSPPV
Sequence of Tyrosine-protein kinase ABL1 (Homo sapiens) (P00519 whole entry): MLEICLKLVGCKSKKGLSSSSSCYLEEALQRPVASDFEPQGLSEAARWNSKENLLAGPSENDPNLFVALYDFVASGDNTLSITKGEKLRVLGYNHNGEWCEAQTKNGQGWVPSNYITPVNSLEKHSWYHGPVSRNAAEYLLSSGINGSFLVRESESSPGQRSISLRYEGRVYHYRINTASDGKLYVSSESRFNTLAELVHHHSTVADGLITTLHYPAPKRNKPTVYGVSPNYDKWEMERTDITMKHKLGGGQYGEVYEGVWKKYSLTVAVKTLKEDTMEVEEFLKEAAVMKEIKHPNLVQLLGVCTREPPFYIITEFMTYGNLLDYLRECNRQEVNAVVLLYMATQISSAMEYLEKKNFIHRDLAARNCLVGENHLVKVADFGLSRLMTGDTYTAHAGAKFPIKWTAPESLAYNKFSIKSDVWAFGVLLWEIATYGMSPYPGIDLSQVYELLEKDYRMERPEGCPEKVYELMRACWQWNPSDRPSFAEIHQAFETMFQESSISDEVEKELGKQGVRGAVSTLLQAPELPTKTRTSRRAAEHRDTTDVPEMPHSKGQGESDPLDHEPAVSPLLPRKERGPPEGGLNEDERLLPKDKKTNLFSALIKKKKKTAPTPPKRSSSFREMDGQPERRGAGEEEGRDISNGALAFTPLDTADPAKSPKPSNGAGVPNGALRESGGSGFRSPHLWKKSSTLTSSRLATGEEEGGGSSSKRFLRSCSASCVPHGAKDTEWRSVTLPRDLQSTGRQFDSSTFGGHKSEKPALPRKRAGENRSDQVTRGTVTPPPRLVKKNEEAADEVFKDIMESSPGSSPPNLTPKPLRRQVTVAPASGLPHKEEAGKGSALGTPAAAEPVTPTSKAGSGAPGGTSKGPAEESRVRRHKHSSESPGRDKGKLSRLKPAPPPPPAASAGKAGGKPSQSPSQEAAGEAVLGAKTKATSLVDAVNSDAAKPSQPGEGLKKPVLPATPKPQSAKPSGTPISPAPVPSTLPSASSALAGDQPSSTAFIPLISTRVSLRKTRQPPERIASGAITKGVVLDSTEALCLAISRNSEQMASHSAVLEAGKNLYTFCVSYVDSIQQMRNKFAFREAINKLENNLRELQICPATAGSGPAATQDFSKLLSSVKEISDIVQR
Sequence of Mitogen-activated protein kinase kinase kinase kinase 5 (Homo sapiens) (Q9Y4K4 whole entry, looked up): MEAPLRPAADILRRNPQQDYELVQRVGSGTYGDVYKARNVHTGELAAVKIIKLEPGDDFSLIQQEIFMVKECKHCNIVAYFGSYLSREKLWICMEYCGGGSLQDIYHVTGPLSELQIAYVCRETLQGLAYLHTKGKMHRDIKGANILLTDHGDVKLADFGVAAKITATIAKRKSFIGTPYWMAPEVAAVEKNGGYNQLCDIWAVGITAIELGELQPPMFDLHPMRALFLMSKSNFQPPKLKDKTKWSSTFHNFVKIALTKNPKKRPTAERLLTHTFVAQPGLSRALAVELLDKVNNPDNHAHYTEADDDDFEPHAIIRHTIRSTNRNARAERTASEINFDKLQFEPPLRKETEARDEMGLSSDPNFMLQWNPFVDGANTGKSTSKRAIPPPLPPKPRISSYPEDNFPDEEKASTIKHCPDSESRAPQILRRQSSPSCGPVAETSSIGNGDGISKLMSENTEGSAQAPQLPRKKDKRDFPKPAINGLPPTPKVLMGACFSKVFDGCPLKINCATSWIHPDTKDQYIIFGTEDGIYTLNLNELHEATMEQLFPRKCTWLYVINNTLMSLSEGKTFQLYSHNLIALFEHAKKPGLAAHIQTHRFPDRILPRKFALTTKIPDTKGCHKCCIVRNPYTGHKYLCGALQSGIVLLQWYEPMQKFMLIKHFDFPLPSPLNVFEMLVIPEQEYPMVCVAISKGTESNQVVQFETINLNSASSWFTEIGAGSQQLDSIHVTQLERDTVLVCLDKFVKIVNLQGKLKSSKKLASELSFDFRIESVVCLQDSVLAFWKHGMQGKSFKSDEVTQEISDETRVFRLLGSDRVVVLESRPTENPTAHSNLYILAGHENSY

COc1cc2ncnc(Oc3ccc(NC(=O)Nc4ccc(CN5CCOCC5)c(C(F)(F)F)c4)c4ccccc34)c2cc1OC
GI50 (UACC-62): 0.6 µM
TGI (UACC-62): 3.47 µM
CC50 (UACC-62; [9]): 18.6 µM
GI50 (IGROV-1): 0.52 µM
TGI (IGROV-1): 3.63 µM
CC50 (IGROV-1; [9]): > 100 µM
RatioGI50 [1]: 3.9 - 9.5
RatioLC50 [2]: 1.7
GI50 (U-251): 1.05 µM
TGI (U-251): 3.98 µM
CC50 (U-251; [9]): 27.5 µM
GI50 (KM12): 0.2 µM
TGI (KM12): 2.51 µM
CC50 (KM12; [9]): > 100 µM
inhibition [3]: Active
GI50 (HCT-15): 1 µM
TGI (HCT-15): 5.13 µM
CC50 (HCT-15; [9]): 28.2 µM
inhibition [4]: Active
GI50 (SW-620): 1.1 µM
TGI (SW-620): 11.8 µM
CC50 (SW-620; [9]): > 100 µM
RatioGI50 (NCI/ADR-RES): 3.3
GI50 (OVCAR-4): 0.12 µM
TGI (OVCAR-4): 10.5 µM
CC50 (OVCAR-4; [9]): 35.5 µM
GI50 (NCI-H322M): 0.56 µM
TGI (NCI-H322M): 15.1 µM
CC50 (NCI-H322M; [9]): 93.3 µM
inhibition [5]: Active
GI50 (OVCAR-3): 1 µM
TGI (OVCAR-3): 9.55 µM
CC50 (OVCAR-3; [9]): 42.7 µM
RatioGI50 (Melanoma cell [6]): 1.6 - 2.9
RatioGI50 (Melanoma cell [7]): 1.1 - 3.7
GI50 (BT-549): 1.15 µM
TGI (BT-549): 7.41 µM
CC50 (BT-549; [9]): 34.7 µM
GI50 (ACHN): 0.32 µM
TGI (ACHN): 1.62 µM
CC50 (ACHN; [9]): 14.1 µM
inhibition [8]: Active
